# Screening data: PubChem, several laboratories
# Measles CPE – protection of cells from measles virus; Measles virus-infected cells, CPE protection, absorbance; protection (pct of control), % at 4 µM; hit rate 1.5% among 140,000; in the data active means protection mostly above about 24%, no sharp cut-off; inactive means mostly below about 26%
# BB579 growth dn – chemicals that inhibit yeast BB579 growth in restrictive medium (lifespan-shortening candidates). inhibition, % at 10 µM. AID 804. hit rate 0.51% among 140,000. S. cerevisiae BB579 growth, OD615, 48 h;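 active means inhibition above a set limit, 3 SD over the mean compound inhibition, cut at about 44% in these data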
#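 System: DeaD yeast strain BB579; buffer or medium: CSMM-D dextrose restrictive medium; technique: OD at 615 nm; schedule: 4 h cell preincubation, 48 h compound exposure, 30 °C humidified; doses: single 10 µM dose; controls: amphotericin B 10 µg/mL, positive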
# RAM network inh – blocks the yeast RAM network; S. cerevisiae dse1pr::URA3 reporter, 5-FOA growth OD615, 2 d; analog-sensitive cbk1-as2 kinase mutant strain; inhibition, % at 50 µM; hit rate 1.8% among 190,000; AID 868;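 active means inhibition above a set limit, 3 SD over mean compound inhibition, cut at about 8.4% in these data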;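 further: 0% = DMSO-only wells with no growth and 100% = 10 µM 1-NA-PP1 full growth; inhibition rescues growth on 5-FOA so higher OD means more RAM inhibition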
# Yeast life ext – yeast lifespan extension; S. cerevisiae growth with nicotinamide, OD615; deaD strain in restrictive glucose medium; inhibition of the nicotinamide effect, % at 10 µM; hit rate 0.68% among 130,000; AID 775;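 active means inhibition above a set limit, placed 3 SD over the median of all compounds, cut at about 26% in these data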;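 further: 0% = nicotinamide-treated wells and 100% = cells grown without nicotinamide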
#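 Assay system: engineered S. cerevisiae DeaD replicative-lifespan strain, galactose-grown log-phase cells; medium: restrictive CSMM-D dextrose medium; also added: nicotinamide, 1.5 mM, co-present with compound; schedule: 48 h compound exposure at 30 °C, humidified; detection: absorbance at 615 nm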
# WT yeast gro inh – growth inhibition of WT yeast, mitochondrial fusion screen; AID 1362; inhibition, % at 10 µM; hit rate 2.1% among 190,000; mitochondrial fusion phenotypic screen, WT strain; in the data active means inhibition above about 58%; tested in S. cerevisiae
# DAT uptake mod – modulates human dopamine transporter uptake under cocaine | Q01959 | LLC-PK1 hDAT cells, [14C]-dopamine uptake with cocaine IC80; actives deviate in either direction | B-score at 10 µM | hit rate 1.3% among 110,000 | AID 449768;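 active means Z score or B-score, a plate-position-corrected score, falls beyond the plate's 99.7% confidence bounds, in either direction; inactive means both scores lie inside the 99.7% bounds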;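 further: scored against the spread of the other compound wells on the same plate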
# Target sequence (Q01959 whole entry, looked up): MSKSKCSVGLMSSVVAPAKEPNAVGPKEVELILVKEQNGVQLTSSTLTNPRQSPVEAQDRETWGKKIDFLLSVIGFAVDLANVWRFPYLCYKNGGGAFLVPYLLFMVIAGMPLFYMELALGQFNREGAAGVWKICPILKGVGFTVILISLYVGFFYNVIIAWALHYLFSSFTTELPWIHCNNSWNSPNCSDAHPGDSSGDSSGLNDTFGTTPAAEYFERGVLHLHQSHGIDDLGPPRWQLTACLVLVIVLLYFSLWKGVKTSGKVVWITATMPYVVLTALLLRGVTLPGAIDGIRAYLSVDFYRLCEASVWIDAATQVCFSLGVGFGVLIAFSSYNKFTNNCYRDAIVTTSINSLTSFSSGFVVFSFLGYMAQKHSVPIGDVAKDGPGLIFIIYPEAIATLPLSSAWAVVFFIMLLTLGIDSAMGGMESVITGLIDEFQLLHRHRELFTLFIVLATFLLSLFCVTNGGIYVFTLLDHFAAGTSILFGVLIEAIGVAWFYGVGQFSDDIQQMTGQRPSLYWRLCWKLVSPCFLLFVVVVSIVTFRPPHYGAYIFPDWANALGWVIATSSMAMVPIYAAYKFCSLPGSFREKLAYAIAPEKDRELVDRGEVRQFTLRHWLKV
# Active calls of the source: *; nt = no result given. Most compounds without a hit are left out; they make up all but 6.1% or so of the library.
SMILES,Measles CPE,BB579 growth dn,RAM network inh,Yeast life ext,WT yeast gro inh,DAT uptake mod
CCCCCCn1c(O)c(C=NC2CCCCC2N)c(=O)[nH]c1=O (stereo not given),18.7,-72.7,3.5,-3.8,5.5,-0.743
O=C(Cn1cc(C(=O)c2ccccc2)c2ccccc21)NCc1ccco1,5.6,-39.1,0.6,9.3,3.8,-0.0885
O=C(c1ccco1)c1cn(Cc2ccc(Cl)cc2)c2ccccc12,2.2,-38.8,11.1*,-0.6,68.9*,0.0935
Cc1ccc2c(c1)C1CN(C)CCC1N2C(=O)c1cn(-c2ccccc2)nc1-c1ccccc1 (stereo not given),nt,nt,0.9,nt,86.1*,nt
CC(C)CCC1(CN2CCCC2=O)C(=O)NC(=O)NC1=O,7.5,-33.9,2.2,-17.3,5.9,-0.404
Cc1ccc2nc3c(cc2c1)CC1(C(=O)N(C)C(=O)N(C)C1=O)C1COCCN31 (stereo not given),5.9,-19.6,-0.4,3.9,-0.3,0.225
CC(C)OCCCNC(=O)c1c(N)n(Cc2cccs2)c2nc3ccccc3nc12,3.3,-1.5,9.3*,-4.7,13.4,0.843
Cc1ccc2nc3c(cc2c1)CC1(C(=O)N(C)C(=O)N(C)C1=O)C1CCCCN31 (stereo not given),34.1*,-20.9,-0.8,-6.5,-4.8,2.94*
COC(=O)C1CN(C#N)N(c2ccc(Cl)cc2)C12c1ccccc1-c1ccccc12 (stereo not given),1.3,-33.7,6.2,nt,74.0*,-0.661
C[C@@H]1C(=O)O[C@@H]2[C@H](O)C34[C@@H]5OC(=O)C3(O[C@H]3OC(=O)[C@H](O)C34[C@H](C(C)(C)C)[C@H]5O)[C@@]12O (stereo not given in full),20.4*,6.2,-0.1,-3.6,12.7,-0.716
COc1ccccc1-n1c(-c2cccs2)nc2ccccc2c1=O,nt,nt,0.3,nt,13.7,nt
CCN(CC)CCOC(=O)c1ccc(N=Cc2c(O)[nH]c(=O)[nH]c2=O)cc1,60.1*,21.3,1.2,-17.7,0.4,-0.808
CCCCn1c(O)c(C=NC2CCCCC2N)c(=O)[nH]c1=O (stereo not given),0.3,10.8,1.1,-11.9,-12.9,-8.77*
O=C(c1cc(=O)[nH]c2ccc(Br)cc12)N1CCC2(CC1)OCCO2,12.9,-19.6,2.2,-8.9,6.7,0.48
CCC(C)N1C(=O)/C(=C\c2ccc(N3CCCCCC3)cc2)C(=O)NC1=S (stereo not given),12.2,-57.0,6.4,8.0,47.1,nt
O=C1/C(=C/c2cc([N+](=O)[O-])ccc2Cl)N2CCC1CC2,35.1,-40.5,2.3,23.5,-2.9,0.036
O=C(c1cccs1)c1cn(Cc2ccccc2Cl)c2ccccc12,26.1,-55.6,7.5,-5.8,33.2,0.637
O=C1/C(=C/c2cccc([N+](=O)[O-])c2)N2CCC1CC2,4.2,-37.1,0.7,36.0*,-19.4,nt
CCC(CC)NC1CCCCC1OC (stereo not given),26.4*,-27.0,0.9,3.7,-11.3,nt
COc1ccccc1OCCCn1cc(C(=O)c2ccco2)c2ccccc21,2.9,-34.2,10.3*,-0.9,31.0,-0.147
CN1CSC(=S)N(C)C1,3.4,85.5*,0.0,-31.2,16.8,-0.653
CCC(C)N1C(=O)/C(=C\c2cc3c4c(c2)CCCN4CCC3)C(=O)NC1=S (stereo not given),5.5,-36.1,3.1,30.3*,12.9,nt
Cc1sc2c(c1C)C(c1ccc(C(C)(C)C)cc1)=NCC(=O)N2CC(=O)Nc1nccs1,54.0*,-64.4,0.3,-4.9,-2.4,0.00711
COc1cccc(-n2c(O)c(C=NCCN3CCOCC3)c(=O)[nH]c2=O)c1,34.2,-41.1,-0.5,-2.9,-16.6,-0.336
Cc1ccc(-n2c(O)c(C=NC3CCCC3)c(=O)[nH]c2=O)c(C)c1,19.0,-36.5,0.9,-10.8,9.1,0.0434
CCOC(=O)c1ccc(N=Cc2c(O)n(-c3ccc(OC)cc3)c(=S)[nH]c2=O)cc1,nt,nt,4.1,nt,-4.0,nt
CCCNC(=O)N1[C@H]2CC[C@@H]1C(C(=O)OC)=C(c1cc3ccccc3s1)C2,nt,nt,nt,nt,nt,-0.142
Cc1ccc(S(=O)(=O)NC(Cc2cnc[nH]2)C(=O)O)cc1 (stereo not given),14.3,-24.9,1.1,3.0,-14.6,nt
CSc1ccc(CNC2CN3CCC2CC3)cc1 (stereo not given),7.3,-18.4,0.8,-11.7,-1.2,0.759
